Key:
HepG2 [1] = assay: Cytotoxicity against human HepG2 cells after 24 hrs; type: functional, cell-based; settings: HepG2, 24 h
How it was run: (§1)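 Cell growth inhibition assay on human cancer lines KB, MCF-7, HT29, HepG2 and A549. IC50 is defined as the concentration that inhibits cell growth by 50%.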

MCF7 [2] = assay: Cytotoxicity against human MCF7 cells after 24 hrs; type: functional, cell-based; settings: MCF7, 24 h; how it was run: as §1
HT-29 [3] = assay: Cytotoxicity against human HT-29 cells after 24 hrs; type: functional, cell-based; settings: HT-29, 24 h; how it was run: as §1
KB [4] = assay: Cytotoxicity against human KB cells after 24 hrs; type: functional, cell-based; how it was run: as §1
A549 [5] = assay: Cytotoxicity against human A549 cells after 24 hrs; type: functional, cell-based; settings: A549, 24 h; how it was run: as §1
P388 = assay: Cytotoxicity against mouse P388 cells; type: functional, cell-based
MDA-MB-231 = assay: Cytotoxicity against human MDA-MB-231 cells; type: functional, cell-based
WEHI-164 = assay: Cytotoxicity against mouse WEHI164 cells; type: functional, cell-based
[6] = Cytotoxicity against human Hep3B cells; type: functional, cell-based, Hep 3B2
KB [7] = assay: Cytotoxicity against human KB cells after 24 hrs
MCF7 [8] = assay: Cytotoxicity against human MCF7 cells after 24 hrs; settings: MCF7, 24 h
A549 [9] = assay: Cytotoxicity against human A549 cells after 24 hrs; settings: A549, 24 h
HepG2 [10] = assay: Cytotoxicity against human HepG2 cells after 24 hrs; settings: HepG2, 24 h
HT-29 [11] = assay: Cytotoxicity against human HT-29 cells after 24 hrs; settings: HT-29, 24 h

| SMILES | IC50 (HepG2 [1]) [µM] | IC50 (MCF7 [2]) [µM] | IC50 (HT-29 [3]) [µM] | IC50 (KB [4]) [µM] | IC50 (A549 [5]) [µM] | IC50 (P388) [µM] | IC50 (MDA-MB-231) [µM] | IC50 (WEHI-164) [µM] | IC50 [6] [µM] | IC50 (KB [7]) [µM] | IC50 (MCF7 [8]) [µM] | IC50 (A549 [9]) [µM] | IC50 (HepG2 [10]) [µM] | IC50 (HT-29 [11]) [µM] |
| --- | --- | --- | --- | --- | --- | --- | --- | --- | --- | --- | --- | --- | --- | --- |
| O=C1C=C[C@H](O)[C@H]([C@H](O)[C@H](OC(=O)/C=C/c2ccccc2)c2ccccc2)O1 [HOWIINOL A] | 1.6 | 1.1 | 2.6 | 0.9 | 1.5 |  |  |  |  |  |  |  |  |  |
| O=C1C=CC[C@H](/C=C/c2ccccc2)O1 [GONIOTHALAMIN] | 1.6 | 4.5 |  |  |  | 3.8 | 5.4 | 8.5 | 5.4 |  |  |  |  |  |
| O=C1C=CCC(/C=C/c2ccccc2)O1 (racemic) | 2.4 | 3.5 | 10.1 | 3 | 9.1 | 3.8 | 5.4 | 8.5 | 5.4 |  |  |  |  |  |
| O=C1C=C[C@H](O)[C@H]([C@H](O)[C@H](OC(=O)/C=C/C(F)(F)F)c2ccccc2)O1 | 1.8 | 1.6 | 4.5 | 1.4 | 3 |  |  |  |  |  |  |  |  |  |
| O=C1C=CCC(/C=C/C(F)(F)F)O1 (racemic) |  |  |  |  |  |  |  |  |  | > 10 | > 10 | > 10 | > 10 | > 10 |
